Reference: BindingDB's records for doi:10.1021/ml500113s (Rti International, 2014)

Target: Sodium-dependent serotonin transporter (Rattus norvegicus, UniProt P31652)
Experiment: Inhibition of SERT-mediated serotonin uptake in rat synaptosomes
In short: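 Synaptosomes prepared from rat brain homogenate. Each compound was run in both the release assay and the uptake-inhibition assay to classify it as a releasing substrate or an uptake inhibitor. Dose-response curves were then completed only for the assigned activity. Values are means ± SD from N = 3 experiments, each performed in triplicate.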

Sequence of Sodium-dependent serotonin transporter (P31652 whole entry): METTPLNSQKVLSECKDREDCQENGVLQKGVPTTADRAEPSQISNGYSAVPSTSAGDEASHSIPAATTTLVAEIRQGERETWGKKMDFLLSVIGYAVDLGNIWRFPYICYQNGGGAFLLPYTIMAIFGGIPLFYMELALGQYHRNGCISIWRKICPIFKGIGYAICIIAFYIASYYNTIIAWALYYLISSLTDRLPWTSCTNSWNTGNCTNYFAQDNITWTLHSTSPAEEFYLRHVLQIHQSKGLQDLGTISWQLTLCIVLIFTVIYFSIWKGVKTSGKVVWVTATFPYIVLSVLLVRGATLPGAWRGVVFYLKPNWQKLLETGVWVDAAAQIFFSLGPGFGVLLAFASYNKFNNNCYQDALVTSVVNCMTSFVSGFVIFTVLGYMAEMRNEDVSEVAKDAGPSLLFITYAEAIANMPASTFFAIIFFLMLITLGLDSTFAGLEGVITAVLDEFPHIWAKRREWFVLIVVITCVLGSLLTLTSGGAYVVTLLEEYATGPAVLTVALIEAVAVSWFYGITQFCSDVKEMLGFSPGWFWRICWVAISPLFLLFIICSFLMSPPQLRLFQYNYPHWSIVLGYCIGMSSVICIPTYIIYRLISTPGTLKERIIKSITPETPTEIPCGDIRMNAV

CC(NC1CC1)C(=O)c1cccc(Cl)c1 (stereo unspecified) [2-(N-Cyclopropylamino)-3-chloropropiophenone]
IC50: 3.18 µM
